Assay results reported in ChEMBL document CHEMBL1138854, “Synthesis and antitumor activity of guanylhydrazones from 6-(2,4-dichloro-5-nitrophenyl)imidazo[2,1-b]thiazoles and 6-pyridylimidazo[2,1-b]thiazoles(1)” (2006).
The source made the active and inactive calls. The calls are words filed in the database; no cut-off is given here.

Assays:
[1] = system: HL-60; assay: Induction of cell death in HL60 cells at 50 uM within 3 hrs relative to control; type: functional, Homo sapiens
Summary of the method: (§1)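 Compound was dissolved in DMSO and diluted into complete medium; controls received matching DMSO. Cell death was scored by propidium iodide flow cytometry and by trypan blue exclusion. One experiment is shown, repeated three times.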

[2] = system: HL-60; assay: Induction of cell death in HL60 cells at 50 uM after 24 hrs relative to control; type: functional, Homo sapiens; summary of the method: as §1
[3] = system: HL-60; assay: Cell cycle arrest in HL60 cells by accumulation in G2/M phase; type: functional, cell-based; details: Homo sapiens
Summary of the method: (§2)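 HL60 cells (RPMI 1640, 10% FCS, 2 mM glutamine, 37 °C, 5% CO2) exposed to graded concentrations for 24 h; compound in DMSO diluted in complete medium, DMSO vehicle controls. Nuclei isolated, kept at 4 °C in dark, stained with 50 µg/mL propidium iodide just before flow cytometry; DNA profiles give G0/G1, S, G2/M fractions. Mean ± SEM of three determinations.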

[4] = system: HL-60; assay: Reduction in G0/G1 phase of cell cycle arrest in HL60 cells; type: functional, cell-based; details: Homo sapiens; summary of the method: as §2
[5] = system: HL-60; assay: Reduction in S phase of cell cycle arrest in HL60 cells; type: functional, cell-based; details: Homo sapiens; summary of the method: as §2
[6] = system: HL-60; assay: Increase in p21 level in HL60 cells at 25 uM after 24 hrs; type: functional, cell-based; details: Homo sapiens
Summary of the method: (§3)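 HL60 cells held 24 h with or without 25 µM compound (DMSO vehicle); cellular proteins extracted and p21 and p27 detected by Western blotting with specific antibodies. Repeated at least twice.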

[7] = system: HL-60; assay: Increase in p27 level in HL60 cells at 25 uM after 24 hrs; type: functional, cell-based; details: Homo sapiens; summary of the method: as §3
[8] = Antitumor activity against leukemia cell lines of the NCI60 panel; type: functional; details: Homo sapiens
Summary of the method: (§4)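 Run by NCI in the 60-cell-line panel (details in Supporting Information). Highest concentration 10^-4 M unless noted (one case 10-2.6 M). Values expressed as -log molar concentration giving 50% growth inhibition (pGI50), total cytostasis (pTGI) or 50% cell kill (pLC50); only values >4.00 reported; mean graph midpoint is the calculated panel mean.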

[9] = system: NSCLC; assay: Antitumor activity against NSCLC cell lines of the NCI60 panel; type: functional; details: Homo sapiens; summary of the method: as §4
[10] = Antitumor activity against colon cell lines of the NCI60 panel; type: functional; details: Homo sapiens; summary of the method: as §4
[11] = Antitumor activity against CNS cell lines of the NCI60 panel; type: functional; details: Homo sapiens; summary of the method: as §4
[12] = Antitumor activity against melanoma cell lines of the NCI60 panel; type: functional; details: Homo sapiens; summary of the method: as §4
[13] = Antitumor activity against ovarian cell lines of the NCI60 panel; type: functional; details: Homo sapiens; summary of the method: as §4
[14] = Antitumor activity against renal cell lines of the NCI60 panel; type: functional, Homo sapiens; details: Homo sapiens, renal; summary of the method: as §4
[15] = Antitumor activity against prostate cell lines of the NCI60 panel; type: functional; details: Homo sapiens; summary of the method: as §4
[16] = Antitumor activity against breast cell lines of the NCI60 panel; type: functional; details: Homo sapiens; summary of the method: as §4
[17] = system: HL-60; assay: Induction of cell death in HL60 cells at 25 uM after 48 hrs relative to control; type: functional, Homo sapiens; summary of the method: as §1
[18] = system: HL-60; assay: Reduction in cell proliferation of HL60 cells at 25 uM after 48 hrs relative to control; type: functional, Homo sapiens; design: scale not given: the % may be the effect or the level left
Summary of the method: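 HL60 cells in complete RPMI medium incubated with compound (DMSO-diluted; vehicle controls); total cell number counted by flow cytometry relative to control. One experiment shown, repeated three times.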

[19] = system: HL-60; assay: Cell cycle arrest in HL60 cells by accumulation in G2/M phase at 25 uM after 24 hrs
[20] = target: T1, S-adenosylmethionine decarboxylase proenzyme (Homo sapiens) (UniProt P17707); assay: Inhibition of SAMDC in HL60 cells by release of radioactive CO2 from [14C-carboxyl]S-adenosylmethionine; details: HL-60
T1 sequence (whole entry): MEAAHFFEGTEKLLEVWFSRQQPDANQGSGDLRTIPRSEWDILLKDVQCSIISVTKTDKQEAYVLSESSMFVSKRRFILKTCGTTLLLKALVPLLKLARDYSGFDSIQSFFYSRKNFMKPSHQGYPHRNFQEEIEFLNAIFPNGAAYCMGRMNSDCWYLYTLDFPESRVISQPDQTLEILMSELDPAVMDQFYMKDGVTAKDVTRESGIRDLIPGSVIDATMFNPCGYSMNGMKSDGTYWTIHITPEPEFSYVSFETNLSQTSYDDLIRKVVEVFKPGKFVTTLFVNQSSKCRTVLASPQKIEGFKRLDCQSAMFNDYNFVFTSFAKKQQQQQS

[21] = system: HL-60; assay: Mitochondrial potential in HL60 cells assessed as decrease in mitochondrial membrane potential by DiOC6 staining at 25 uM after 24 hrs; design: scale not given: the % may be the effect or the level left

**Q.** Which Activity [1] does the source give for `Cc1sc2nc(-c3ccccn3)c(/C=N/NC(=N)N)n2c1C` here?
**A.** 45%

**Q.** What about the Activity [2] of the same compound?
**A.** 100%

**Q.** And the Activity [3]?
**A.** Dose-dependent effect

**Q.** What about the Activity [4] of the same compound?
**A.** Active

**Q.** And the Activity [5]?
**A.** Active

**Q.** What about the Activity [6] of the same compound?
**A.** Active

**Q.** And the Activity [7]?
**A.** Active

**Q.** What about the GI50 [8] of the same compound?
**A.** 52.5 µM

**Q.** And the TGI ([8]; read-out: pTGI (converted))?
**A.** 83.2 µM

**Q.** And the GI50 [9]?
**A.** 18.2 µM

**Q.** What about the TGI ([9]; read-out: pTGI (converted)) of the same compound?
**A.** 37.2 µM

**Q.** What about the GI50 [10] of the same compound?
**A.** 18.2 µM

**Q.** And the TGI ([10]; read-out: pTGI (converted))?
**A.** 40.7 µM

**Q.** And the GI50 [11]?
**A.** 20.9 µM

**Q.** And the TGI ([11]; read-out: pTGI (converted))?
**A.** 41.7 µM

**Q.** What about the GI50 [12] of the same compound?
**A.** 17 µM

**Q.** What about the TGI ([12]; read-out: pTGI (converted)) of the same compound?
**A.** 33.1 µM

**Q.** And the GI50 [13]?
**A.** 18.6 µM

**Q.** What about the TGI ([13]; read-out: pTGI (converted)) of the same compound?
**A.** 37.2 µM

**Q.** And the GI50 [14]?
**A.** 6.61 µM

**Q.** And the TGI ([14]; read-out: pTGI (converted))?
**A.** 31.6 µM

**Q.** What about the GI50 [15] of the same compound?
**A.** 22.4 µM

**Q.** What about the TGI ([15]; read-out: pTGI (converted)) of the same compound?
**A.** 57.5 µM

**Q.** And the GI50 [16]?
**A.** 22.9 µM

**Q.** And the TGI ([16]; read-out: pTGI (converted))?
**A.** 41.7 µM

**Q.** What about the Activity [17] of the same compound?
**A.** 25%

**Q.** And the Activity [18]?
**A.** > 80%

**Q.** What about the Activity [19] of the same compound?
**A.** 52%

**Q.** What about the Activity [20] of the same compound?
**A.** inactive

**Q.** What about the Activity [21] of the same compound?
**A.** 50%
